Runt-SMMHC FRET = inhibitors of human RUNX1 Runt domain binding to CBFb-SMMHC; 220,000 compounds, 0.74% hits; inhibition, % at 20 µM; Cerulean-Runt/Venus-CBFb-SMMHC FRET ratio 530/480, 1 h; AID 1434; Q01196+Q13951;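 active = mean inhibition across duplicate retests at 20 µM reaching about 50%, limit read from the data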;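 also: 0% = DMSO wells and 100% = wells with excess untagged CBFb-SMMHC; inhibitors lower the FRET ratio by blocking Runt binding to CBFb-SMMHC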
Runt-CBFb FRET = Runt domain-CBFb interaction inhibition; Q01196+Q13951; Cerulean-Runt/Venus-CBFb FRET ratio 530/480, 1 h; inhibition, % at 20 µM; 220,000 compounds, 0.46% hits; AID 1496;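 active = inhibition over about 50% at 20 µM in the single-dose screen, limit read from the data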;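 also: 0% = DMSO wells and 100% = excess unlabeled CBFb competitor control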
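test system = Cerulean-tagged RUNX1 Runt domain (FRET donor) fusion protein | reagent = Venus-CBFb binding partner, 100 nM | incubation = protein complex preformed 1 h, compound exposure 1 h, room temperature, dark | detection = FRET fluorescence | read-out basis = loss of energy transfer signal | controls = 5 µM unlabeled CBFb as full-inhibition high control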
Hck-Nef inh = blocks Nef-activated human Hck kinase. P08631. Recombinant Hck-YEEI plus Nef, Z-Lyte FRET kinase assay. inhibition, % at 20 µM. 220,000 compounds, 0.68% hits;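 active = Hck-Nef kinase inhibition above about 50%, limit read from the data; inactive = inhibition below that limit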;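 also: 0% = DMSO with Hck plus Nef and 100% = Hck alone without Nef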
Target sequence (P08631 whole entry, looked up): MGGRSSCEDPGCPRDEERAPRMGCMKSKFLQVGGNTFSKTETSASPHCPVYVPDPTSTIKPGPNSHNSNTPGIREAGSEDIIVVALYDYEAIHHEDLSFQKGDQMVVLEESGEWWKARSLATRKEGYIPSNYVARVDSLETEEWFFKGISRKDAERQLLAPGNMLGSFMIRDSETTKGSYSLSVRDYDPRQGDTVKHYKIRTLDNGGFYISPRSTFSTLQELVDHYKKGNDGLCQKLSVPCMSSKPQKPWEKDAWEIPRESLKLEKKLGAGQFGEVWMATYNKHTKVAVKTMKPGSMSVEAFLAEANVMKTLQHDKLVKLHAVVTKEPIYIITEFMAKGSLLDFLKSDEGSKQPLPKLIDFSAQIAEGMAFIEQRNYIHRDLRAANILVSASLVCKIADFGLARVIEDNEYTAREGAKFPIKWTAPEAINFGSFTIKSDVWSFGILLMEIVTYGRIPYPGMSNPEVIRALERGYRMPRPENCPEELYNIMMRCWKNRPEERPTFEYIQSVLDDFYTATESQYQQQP
L929 necroptosis = blocks zVAD induced death of L929 cells | L929 zVAD necroptosis rescue, ATP luminescence, 24 h; with zVAD 60 µM | viability rescue, % at 10 µM | 220,000 compounds, 0.38% hits;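 active = activation, scaled between plate controls, above about 75%, limit read from the data; inactive = activation under that limit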;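 also: 0% = zVAD with DMSO and 100% = DMSO alone without zVAD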
TNF death inh = blocks TNF-alpha induced death of Jurkat FADD-/- cells; Jurkat FADD-/- TNF necroptosis rescue, ATP luminescence, 24 h; 0 = TNF only, 100 = no-TNF cells; activation (protection from cell death), % at 10 µM; 220,000 compounds, 0.068% hits;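 active = activation, meaning protection from cell death, of at least 50% relative to plate controls; inactive = activation below 50%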;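 also: necroptosis triggered by 40 ng/mL TNF-alpha added together with compound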
RanGTP-Impb inh = disruptors of Ran-importin-beta complex formation – biochemical, FRET, CFP-Ran, YFP-importin-beta, homogeneous, primary screen. cell-free CFP-Ran/YFP-importin-beta FRET ratio. inhibition, % (no concentration beside the values). 300,000 compounds, 1.1% hits;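 active = more than half of the replicate wells show a fall in the fluorescence ratio signal beyond about 16%, limit read from the data, passing the limit was not always enough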;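 also: 0% = DMSO wells and 100% = Ran loaded with GDP instead of GTP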
zVAD death conf = confirmed blocker of zVAD induced death in L929 cells; L929 zVAD-induced necroptosis rescue, ATP luminescence, 24 h; 760 compounds, 16% hits; shares compounds with L929 necroptosis; activation (protection from necroptosis), % at 10 µM; AID 463117;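 active = mean protection from necroptosis of at least 50% over duplicate tests; inactive = mean protection below 50%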;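 also: 0% = cells with zVAD alone and 100% = vehicle cells without zVAD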
Active calls of the source: *; ? = inconclusive; nt = not tested or not shown. Compounds with a hit are over-represented: about 2.1% of the library has one in this group of screens.

SMILES	Runt-SMMHC FRET	Runt-CBFb FRET	Hck-Nef inh	L929 necroptosis	TNF death inh	RanGTP-Impb inh	others
Cn1c(=O)c2nc(-c3ccccc3)c(-c3ccccc3)nc2n(C)c1=O	nt	nt	nt	nt	nt	6.2
CN(C)c1ccnc(Nc2ccc(O)cc2)c1C#N	2.9	1.7	22.5	0.1	0.7	2.0
CCN1CCN(Cc2ccc(NC(=O)c3cc(NC(=O)c4cncc(-c5ccc(C#N)cc5)c4)cc(OC)c3)cc2C(F)(F)F)CC1	-3.2	-1.5	-38.8	79.6*	-26.4	2.1
CCOC(=O)[C@@H]1[C@H]2COc3ccc(Br)cc3[C@H]2N2C(=O)N(c3ccc(F)cc3)C(=O)[C@@]12C	nt	nt	nt	nt	nt	1.0
O=C(Nc1ccc2c(c1)OCO2)Nc1ccc(Br)cn1	-5.6	1.1	5.5	78.6*	8.4	3.4	zVAD death conf=0.8
Cc1cc(C(=O)N/N=C/c2cc(Cl)cc([N+](=O)[O-])c2O)n[nH]1	-4.1	-1.2	14.9	0.4	0.9	-5.5
Cc1cccc(OCC(=O)Nc2ccccc2-c2ccccc2)c1	-3.3	-3.5	3.9	75.1*	0.8	0.5	zVAD death conf=1.4
Cc1cccn2c(=O)c(C=C(C#N)C#N)c(N3CCN(c4ccccc4)CC3)nc12	nt	nt	nt	nt	nt	25.0*
Cc1oc(/N=C/c2ccc(O)cc2O)c(C#N)c1C	90.0*	78.3*	20.3	2.2	-1.7	81.7*
CC(C)(C)NC(=O)CN(Cc1ccccc1)S(=O)(=O)c1ccccc1	nt	nt	nt	nt	nt	-2.1
Cc1ccccc1NC(=O)Cn1nc(C(=O)O)c2ccccc2c1=O	nt	nt	nt	nt	nt	0.2
COc1ccc(Cn2c(N)c(C#N)c3nc4ccccc4nc32)cc1OC	4.4	11.5	11.0	0.8	-1.0	11.0
Cc1ccccc1Nc1nc(N)nc(CN2CCN(C(=O)c3ccccc3)CC2)n1	1.4	-1.4	-30.6	-0.8	0.1	?
O=C(Nc1ccc(NC(=O)c2ccccc2O)cc1)Nc1ccc(F)cc1F	-0.8	2.6	27.1	78.0*	9.8	-1.1	zVAD death conf=33.3
Cc1ccnc(NC(=O)Nc2ccc3c(c2)OCO3)c1	2.6	0.9	14.8	84.9*	1.1	2.9	zVAD death conf=1.7
CCCNc1cc(C)c(C#N)c2nc3ccccc3n12	44.6	13.0	13.2	nt	0.2	nt
COc1ccccc1NC(=O)CNC(=O)c1ccccc1C	0.3	1.3	-0.9	0.4	0.6	24.5*
Cc1csc(N/N=C\c2cccnc2)n1	5.2	9.9	1.2	87.5*	9.9	?	zVAD death conf=7.7
O=C(Oc1c(-c2ccccc2)oc2ccccc2c1=O)c1ccccc1	-39.4	-3.0	3.1	79.4*	-8.5	-0.8	zVAD death conf=1.7
Nc1n[nH]c(CO)n1	2.1	1.7	4.3	-0.1	-0.1	-0.8
COC(C(=O)Nc1ccc(F)cc1F)c1ccccc1 (stereo unspecified)	-0.2	1.5	0.2	83.2*	96.8*	-7.7	zVAD death conf=40.2
COc1ccc(NC(=O)c2ccco2)c(NC(=O)c2ccc([N+](=O)[O-])cc2)c1	nt	nt	nt	nt	nt	-1.7
CC(=O)Nc1ccc(S(=O)(=O)N/N=C/c2ccc(C)s2)cc1	0.4	-2.3	0.9	1.0	0.6	3.8
Cc1cccc(NC(=O)CSc2cc(C)c(C#N)c3nc4ccccc4n23)c1	80.2*	29.7	37.9	7.1	-16.2	0.3
COc1ccc2ccc(=O)oc2c1	-0.5	1.2	-1.3	4.4	0.2	?
SMILES	Runt-SMMHC FRET	Runt-CBFb FRET	Hck-Nef inh	L929 necroptosis	TNF death inh	RanGTP-Impb inh	others
Cc1noc(C)c1S(=O)(=O)N1CCCC(C(=O)NCc2ccccc2Cl)C1 (stereo unspecified)	nt	nt	nt	nt	nt	-2.1
CCOC(=O)c1csc(NC(=O)C2=COCCO2)n1	nt	nt	nt	nt	nt	-3.0
Cc1ccc(S(=O)(=O)Nc2ccc(Cl)cn2)cc1C	nt	nt	nt	nt	nt	6.8
O=C(Nc1ccc(Cl)c(Cl)c1)N1N=CCC1c1ccccc1 (stereo unspecified)	3.1	-0.5	28.4	79.5*	96.6*	-2.9	zVAD death conf=11.4
O=C(CCl)Nc1cc(SCC(O)CO)cc([N+](=O)[O-])c1 (stereo unspecified)	-4.1	0.8	0.5	80.5*	-12.2	-1.1	zVAD death conf=77.4*
O=S(=O)(Nc1nc2ccccc2nc1NCc1ccco1)c1ccc(F)cc1	-1.6	1.0	12.7	0.4	-2.1	6.4
O=C(Nc1nccs1)c1ccc(S(=O)(=O)N2CCOCC2)cc1	3.4	1.5	0.8	82.2*	44.4	-2.8	zVAD death conf=68.2*
Nc1nnnn1/N=C/C(Br)=C/c1ccccc1	2.8	3.0	-0.9	116.0*	-17.3	-3.4	zVAD death conf=101.8*
Clc1ccc(-c2nsc(N3CCOCC3)n2)c(Cl)c1	nt	nt	nt	nt	nt	2.2
NC(=S)NC(=O)/C=C/c1ccccc1	-0.8	1.6	30.6	83.2*	18.8	3.8	zVAD death conf=0.5
Cc1cc(NC(=O)NC(=O)c2cccc(OC(F)(F)C(F)F)c2)n[nH]1	2.4	1.7	0.2	0.0	2.0	1.9
C/C(=N\Nc1cc(C)nc(-c2ccccc2O)n1)c1ccccc1O	0.4	0.6	15.2	4.9	-16.1	27.8*
COc1ccc(C(=O)/C=C/NCc2ccc(C)cc2)cc1	nt	nt	9.9	-0.1	-5.3	24.5*
O=C1CC(c2ccco2)Sc2ccccc2N1 (stereo unspecified)	nt	nt	nt	nt	nt	2.0
NC(=O)COc1ccc(/C=N\NC(=O)c2ccc(-c3ccccc3)cc2)cc1	nt	nt	nt	nt	nt	1.1
N#C/C(C(=O)Oc1ccccc1)=C1\C=Cc2ccccc2N1	17.7	33.5	4.9	-0.2	-0.7	54.5*
Cc1ccc(S(=O)(=O)CC(CN2CCCCC2)N2CCCCC2)cc1 (stereo unspecified)	-0.7	-1.4	18.0	80.8*	10.4	?	zVAD death conf=21.5
O=C(Nc1ccccc1)N1N=CCC1c1ccccc1 (stereo unspecified)	0.7	-1.0	3.8	84.9*	94.6*	1.7	zVAD death conf=48.5
CC(C)c1nn2c(N)c(/C=C3\C=Nc4ccccc43)c(=O)nc2s1	17.2	1.8	28.5	0.3	3.1	?
O=C(CN(CC1CCCO1)C(=O)CNS(=O)(=O)c1ccc(Cl)cc1)NC1CCCC1 (stereo unspecified)	nt	nt	nt	nt	nt	-0.7
Cc1cc(NCCOCCO)n2c(nc3ccccc32)c1C#N	nt	nt	nt	nt	nt	21.3*
O=C(Cc1ccc(NC2=NC3CS(=O)(=O)CC3S2)cc1)NCc1ccc(Cl)cc1 (stereo unspecified)	nt	nt	nt	nt	nt	3.5

Source: PubChem (several laboratories)
